The values below come from the array DNA melting data of Ke et al. (doi:10.1101/2024.01.08.574731).

The nature of series [1]: folding enthalpy; higher = less favourable; fluorescence melt of hairpins on a sequencing array, two-state fit. The note with it: sodium 0.088 M. In a few lines:
(§1)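 Hairpins were imaged by Cy3 fluorescence on a sequenced MiSeq flow cell with annealed Cy3 and quencher oligos, in 50 mM Na-HEPES pH 8.0, 25 mM NaCl, in 2.5 °C steps up to 60 °C. Bootstrapped two-state fits of normalised signals gave melting temperature and folding enthalpy. Four replicates were combined by inverse variance, and fitted temperatures were raised by 9.35 °C to match UV melts.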

Series [2] in a line: melting temperature; fluorescence melt of hairpins on a sequencing array, two-state fit, raised by 9.35 °C to match UV melts. To be noted: sodium 0.088 M. Put shortly: as §1

For GCGACGCGAAAGCGAGGC ((..(((....)))..)), the folding enthalpy in series [1] is -12.8 kcal/mol. In addition, the Tm in series [2] came to 54.6 °C.
For GCGACGCGAAAGCTCCGC (((..((....))..))), in that order: -20.2 kcal/mol and 50.6 °C.
For GCGACGGCGAAAGCCCGC (((..(((....)))))), in that order: -16.6 kcal/mol and 58.1 °C.
For GCGACGGGAAACCGCCAC (.(.(((....))).).), in that order: -13.4 kcal/mol and 31.9 °C.
For GCGACGGGAAACCGTCAC (.(((((....))))).), the folding enthalpy in series [1] is -13 kcal/mol. Besides, the Tm in series [2] turned out to be 48.7 °C.
Consider GCGACTCATCGC ((((....)))), for which the folding enthalpy in series [1] was -24.5 kcal/mol. In addition, the Tm in series [2] was found to be 49 °C.
As to GCGACTCGAAAGAGCGC (((.(((....)))))), the folding enthalpy in series [1] is -32.7 kcal/mol. Further, the Tm in series [2] is 60.4 °C.
As for GCGACTGGAAACAACCGC (((..((....))..))), the folding enthalpy in series [1] is -18.1 kcal/mol. Moreover, the Tm in series [2] was found to be 29.2 °C.
On the same counts, the results for GCGACTTCTCGC ((((....)))) are -25.7 kcal/mol and 47.8 °C.
GCGAGAGATCGC ((((....)))): the folding enthalpy in series [1] was -17.5 kcal/mol. Besides, the Tm in series [2] was 50.3 °C.
GCGAGATTTCGC ((((....)))): the folding enthalpy in series [1] was -20.1 kcal/mol. Besides, the Tm in series [2] worked out at 50.1 °C.
On the same counts, the results for GCGAGCACTCGC ((((....)))) are -26.4 kcal/mol and 56.8 °C.
Turning to GCGAGCCCGAAAGGGCGC (((..(((....)))))), in series [1], the folding enthalpy was -7.38 kcal/mol. In series [2], the Tm is 55.8 °C.
For GCGAGCCCTCGC ((((....)))), in that order: -26 kcal/mol and 55 °C.
On the same counts, the results for GCGAGCCTCGC ((((...)))) are -21.9 kcal/mol and 49.7 °C.
For GCGAGCGAAAGCTACCGC ((((((....)))..))), in that order: -18.8 kcal/mol and 48.1 °C.
With GCGAGCGAAAGCTGTCGC ((((((....)))..))), the folding enthalpy in series [1] is -23.8 kcal/mol. Also, the Tm in series [2] stood at 52.9 °C.
For GCGAGCGAAAGCTTCGC ((((((....))).))), in that order: -28 kcal/mol and 66.1 °C.
As to GCGAGCGGAAACGCTTGC ((.((((....)))).)), the folding enthalpy in series [1] is -34.4 kcal/mol. In addition, the Tm in series [2] is 61.9 °C.
For GCGAGCGTCGC ((((...)))), in that order: -10.2 kcal/mol and 60 °C.
On the same counts, the results for GCGAGCTATCGC ((((....)))) are -24.2 kcal/mol and 60.8 °C.
On the same counts, the results for GCGAGCTCTCGC ((((....)))) are -30.9 kcal/mol and 53.1 °C.
On to GCGAGCTTCGC ((((...)))), for which the folding enthalpy in series [1] is -18.5 kcal/mol. The Tm in series [2] came out at 49 °C.
For GCGAGGAGTCGC ((((....)))), in that order: -13.4 kcal/mol and 52.8 °C.
On the same counts, the results for GCGAGGCGAAAGCCATGC ((..(((....)))..)) are -17.6 kcal/mol and 58.1 °C.
For GCGAGGCGAAAGCCTGGC ((.((((....)))).)), in that order: -24.8 kcal/mol and 66.5 °C.
As for GCGAGGCGAAAGCGTTGC ((.(.((....)).).)), the folding enthalpy in series [1] is -18.6 kcal/mol. Further, in series [2], the Tm was determined as 55.5 °C.
For GCGAGGCGAAAGCTTAGC ((.(.((....)).).)), in that order: -16.7 kcal/mol and 56.9 °C.
For the sequence GCGAGGGCGAAAGCCCGC (((..(((....)))))), in series [1], the folding enthalpy is -8.66 kcal/mol. Besides, in series [2], the Tm worked out at 59.5 °C.
For GCGAGGTATCGC ((((....)))), in that order: -21.6 kcal/mol and 55.6 °C.
For the sequence GCGAGGTCTCGC ((((....)))), the folding enthalpy in series [1] was -22 kcal/mol. Besides, the Tm in series [2] worked out at 54.9 °C.
On the same counts, the results for GCGAGTACGAAAGTACGC (((..(((....)))))) are -12 kcal/mol and 53.1 °C.
On the same counts, the results for GCGAGTAGTCGC ((((....)))) are -19.9 kcal/mol and 54.3 °C.
For GCGAGTCATCGC ((((....)))), in that order: -24.8 kcal/mol and 67.8 °C.
As for GCGAGTGGAAACGCTCGC (((((.(....).))))), in series [1], the folding enthalpy was -46 kcal/mol. Besides, the Tm in series [2] turned out to be 64 °C.
On the same counts, the results for GCGAGTGTTCGC ((((....)))) are -14.4 kcal/mol and 49 °C.
On the same counts, the results for GCGAGTTATCGC ((((....)))) are -24 kcal/mol and 57.6 °C.
For GCGAGTTCTCGC ((((....)))), in that order: -25.6 kcal/mol and 56.2 °C.
